NF-kB expr up = activators of NF-kB expression in neurons, primary screen, cell-based, HTS. human neuronal cells, NF-kB reporter expression; active compounds read high. fold change at 12.5 µM. actives 1.6% (n = 190,000). AID 1239, 2008; in the data active = fold change above about 3.3
STAT3 act = IL-6 driven STAT3 reporter potentiators, primary screen, U3A cells, luciferase, luminescence, MLSCN library; actives 0.91% (n = 190,000); IL-6 STAT3-luciferase reporter; 100% = signal with IL-6 EC80 alone; activation (% of control), % at 5.6 µM;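 active = activation above the screen-wide mean of compound activation plus 3 SD, cut at about 130% in these data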;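 also: 0% = background luminescence of wells with medium and substrate only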
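Assay system – human STAT1-deficient U3A cells with stable STAT3-luciferase reporter · Also added – IL-6 (33 ng/mL) · Schedule – compound 1 h, then IL-6 6 h at 37 °C · Technique – reporter luminescence signal · Evaluation – % activation versus median of IL-6-stimulated wells · Benchmarks – IL-6-only wells as 100% reference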
STAT3 inh = IL-6 driven STAT3 reporter inhibitors, primary screen, U3A cells, luciferase, luminescence, MLSCN library. IL-6 STAT3-luciferase reporter; host cell line lacks STAT1. inhibition, % at 5.5 µM. actives 0.89% (n = 190,000);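 active = inhibition above the mean inhibition across all screened compounds plus 3 SD, cut at about 44% in these data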;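 also: 0% = DMSO only wells and 100% = 100 µM nifuroxazide control wells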
STAT1 inh = STAT1 signaling inhibitors, primary screen, cell-based, HTS, luciferase reporter; actives 0.35% (n = 200,000); AID 920, 2007; inhibition, % at 5.5 µM; NIH 3T3 STAT1-luciferase reporter, IFN-gamma, luminescence;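 active = inhibition above a set limit, the mean inhibition across all tested compounds plus 3 SD, cut at about 34% in these data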;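 also: 0% = IFN-gamma with DMSO and 100% = IFN-gamma with 300 µM nifuroxazide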
STAT1 activator = STAT1 signaling activators, primary screen, cell-based, HTS, luciferase reporter. NIH 3T3 STAT1-luciferase reporter, IFN-gamma, luminescence; 100% = IFN-gamma alone, no compound. activation (% of control), % at 5.5 µM. actives 2.6% (n = 200,000). AID 932, 2007;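 active = activation above the screen-wide mean activation plus 3 SD, cut at about 130% in these data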;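 also: raw ratio to IFN-gamma control signal so 100% means no change and 0% no light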
APP 5'UTR act = activators of APP 5'UTR luciferase reporter, primary screen, SH-SY5Y cells | AID 1276, 2008 | activation, % at 2 µM | SH-SY5Y APP 5'UTR luciferase reporter, luminescence; zero percent = DMSO vehicle wells | actives 1% (n = 190,000);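 active = activation above a set limit, based on mean plus 3 SD of controls, cut at about 140% in these data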
Starred values were filed as active, the others as inactive. Compounds with a hit are over-represented: about 4.9% of the library has one in this group of screens.

`CCCSc1ccc2nc(-c3ccccc3)cn2c1` gave NF-kB expr up 1.17, STAT3 act 14.6, STAT3 inh 103.0*, STAT1 inh 78.6*, STAT1 activator 31.1 and APP 5'UTR act 97.7.
`COc1cccc2sc(NNC(=O)COc3ccccc3)nc12` gave NF-kB expr up 1.08, STAT3 act 99.8, STAT3 inh 7.2, STAT1 inh -3.5, STAT1 activator 102.3 and APP 5'UTR act 11.9.
O=C(Nc1ccc(C(=O)N2CCCC2)cc1)Nc1ccc(Cl)cc1Cl was read as NF-kB expr up 0.97, STAT3 act 89.4, STAT3 inh 11.7, STAT1 inh 4.4, STAT1 activator 96.0 and APP 5'UTR act -10.6.
CCCC1=NN(C(=O)Cc2ccc(OC)cc2)C(O)(C(F)(F)F)C1 (stereo not given) was read as NF-kB expr up 0.89, STAT3 act 106.1, STAT3 inh -12.6, STAT1 inh -4.5, STAT1 activator 104.1 and APP 5'UTR act 4.4.
Cc1cc(C)nc(SCc2ccc(C(=O)N/N=C3\CCCC(=O)C3)cc2)n1 was read as NF-kB expr up 1.3, STAT3 act 100.5, STAT3 inh 0.7, STAT1 inh 6.1, STAT1 activator 93.0 and APP 5'UTR act 1.8.
Screening c1ccc(Sc2ncnc3c2oc2ccccc23)nc1 returned NF-kB expr up 2.32, STAT3 act 103.3, STAT3 inh -0.6, STAT1 inh -35.0, STAT1 activator 132.1* and APP 5'UTR act 67.8.
Screening COCc1cc(C)nc(Oc2ccccc2)c1C#N returned NF-kB expr up 1.2, STAT3 act 97.2, STAT3 inh 10.2, STAT1 inh -2.1, STAT1 activator 100.1 and APP 5'UTR act 19.9.
COc1ccc(/C=C/C(=O)c2c(O)cc(C)oc2=O)c(OC)c1 was read as NF-kB expr up 4.09*, STAT3 act 122.7, STAT3 inh -28.1, STAT1 inh -41.9, STAT1 activator 138.2* and APP 5'UTR act 53.2.
`Cc1ccc(S(=O)(=O)NC(C(=O)Oc2cc3oc(=O)cc(C)c3cc2Cl)C(C)C)cc1` (stereo not given) gave NF-kB expr up 0.92, STAT3 act 98.7, STAT3 inh 5.1, STAT1 inh 11.0, STAT1 activator 90.1 and APP 5'UTR act -2.1.
C/C(NC(=O)c1ccccc1)=C1/C(=O)CC2C1C2(C)C (stereo not given) was read as NF-kB expr up 2.08, STAT3 act 101.9, STAT3 inh 2.2, STAT1 inh -33.0, STAT1 activator 129.9* and APP 5'UTR act 68.4.
`C#CCNC(=O)C1=C[C@H](c2coc3ccccc3c2=O)[C@@H](CCCO)[C@H](OCC)O1` gave NF-kB expr up 1.17, STAT1 inh -0.8, STAT1 activator 102.2 and APP 5'UTR act 3.0.
`CC(=O)c1cnc(Nc2cccc(C)c2)s1` gave NF-kB expr up 2.38, STAT3 act 91.7, STAT3 inh 17.4, STAT1 inh -36.1, STAT1 activator 134.2* and APP 5'UTR act 58.4.
Screening CC(C)n1c(-c2ccco2)csc1=Nc1cccnc1 returned NF-kB expr up 0.72, STAT3 act 134.8*, STAT3 inh -34.4, STAT1 inh 9.8, STAT1 activator 91.1 and APP 5'UTR act -0.9.
`CC(=O)CSc1ncnc2c1cnn2-c1ccccc1` gave NF-kB expr up 7.19*, STAT3 act 70.7, STAT3 inh 38.1, STAT1 inh -27.5, STAT1 activator 123.2 and APP 5'UTR act 120.1.
C=CCNc1cc(C)oc(=O)c1C(=O)CCC was read as NF-kB expr up 1.08, STAT3 act 109.7, STAT3 inh -5.3, STAT1 inh 3.7, STAT1 activator 96.6 and APP 5'UTR act 8.9.
`CCNC(=S)NNC(=O)c1cc(-c2ccc(OCC)cc2)nc2ccccc12` gave NF-kB expr up 5.5*, STAT3 act 14.2, STAT3 inh 98.9*, STAT1 inh 86.2*, STAT1 activator 22.3 and APP 5'UTR act 126.8.
For Cc1cccc(Nc2nnc(SCC(=O)NCc3cccs3)s2)c1C the results were NF-kB expr up 0.98, STAT3 act 93.8, STAT3 inh 9.5, STAT1 inh -5.7, STAT1 activator 105.1 and APP 5'UTR act -12.3.
For Cc1ccc(-c2nnc(CCC(=O)NCC3C4CC5CC(C4)CC3C5)o2)s1 (stereo not given) the results were NF-kB expr up 2.7, STAT3 act 111.5, STAT3 inh -8.7, STAT1 inh -54.5, STAT1 activator 147.4* and APP 5'UTR act 45.3.
`Cc1cc(/C=N/NC(=O)c2cccs2)c(C)n1-c1cnccn1` gave NF-kB expr up 2.82, STAT3 act 113.5, STAT3 inh -9.1, STAT1 inh -54.5, STAT1 activator 146.6* and APP 5'UTR act 39.3.
Cc1ccc(Cc2cnc(NC(=O)C3CCCO3)s2)cc1 (stereo not given) was read as NF-kB expr up 4.51*, STAT3 act 102.3, STAT3 inh -1.5, STAT1 inh -38.7, STAT1 activator 134.6* and APP 5'UTR act 145.2*.
For CCC(C)(C)c1ccc(Oc2ccc(N)cc2)cc1 the results were NF-kB expr up 0.27, STAT3 act 35.2, STAT3 inh 81.3*, STAT1 inh 69.6*, STAT1 activator 34.5 and APP 5'UTR act -79.7.
For CC(=O)c1cccc(N(C(=O)Cn2nnc3ccccc32)C(C(=O)NCC2CCCO2)c2ccc(N3CCOCC3)cc2)c1 (stereo not given) the results were NF-kB expr up 1.08, STAT3 act 99.6, STAT3 inh 2.1, STAT1 inh -5.9, STAT1 activator 104.4 and APP 5'UTR act 15.9.
Screening CCOc1ccc(/C=C/C(=O)c2ccccc2)cc1OC returned NF-kB expr up 0.96, STAT3 act 119.1, STAT3 inh -26.0, STAT1 inh -21.7, STAT1 activator 119.3 and APP 5'UTR act 144.5*.
For CCc1ccc(-c2cc(C(=O)Nn3cnnc3)c3ccccc3n2)cc1 the results were NF-kB expr up 4.29*, STAT3 act 32.0, STAT3 inh 82.5*, STAT1 inh 64.1*, STAT1 activator 41.5 and APP 5'UTR act 59.7.
`O=c1c2cc(-c3ccccc3)sc2ncn1/N=C/c1ccco1` gave NF-kB expr up 2.35, STAT3 act 91.1, STAT3 inh 12.9, STAT1 inh -31.3, STAT1 activator 128.7* and APP 5'UTR act 20.3.
Screening O=[N+]([O-])c1ccc(-c2cc(-c3ccc(Cl)cc3)n[nH]2)cc1 returned NF-kB expr up 1.7, STAT3 act 83.4, STAT3 inh 26.3, STAT1 inh -43.5, STAT1 activator 137.8* and APP 5'UTR act 9.4.
`CCc1cccc(NC(=O)Nc2cccs2)c1` gave NF-kB expr up 1.7, STAT3 act 103.4, STAT3 inh 1.1, STAT1 inh -36.0, STAT1 activator 132.7* and APP 5'UTR act 42.8.

Source: PubChem BioAssay
